Screening data from PubChem.
TRPC4 act: activators of mouse TRPC4 channel; B-score at 10 µM; AID 2237; hit rate 0.49% among 310,000; HEK293 TRPC4beta/mu-opioid, Fluo4 calcium fluorescence; stronger effect = higher value;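 active means B-score above 5 SD of library B-scores, and initial fluorescence ratio not above library mean plus 5 SD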;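 further: positive B-score marks a calcium rise read as TRPC4 activation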
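Assay system: HEK293 cells stably co-expressing mouse TRPC4beta and mu-opioid receptor / Timing: Fluo4 dye loading 45 min at room temperature, 110 s recording / Signal: Fluo4 calcium-sensitive dye fluorescence, kinetic, 1 Hz baseline / Read-out: integrated baseline-normalised fluorescence ratio, converted to per-well B score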
TRPC4 inh: TRPC4 (mouse) channel inhibition; Q9QUQ5; HEK293 TRPC4beta/mu-opioid, DAMGO-evoked Fluo4 calcium flux; stronger effect = lower value; B-score at 10 µM; hit rate 0.39% among 300,000; AID 2247;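 active means B-score over 3 SD under the library average, no early fluorescence shift, positive overall ratio signal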
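Assay system: HEK293 cells with stable TRPC4beta plus mu-opioid receptor expression; Probe or stimulus: DAMGO in two steps, submaximal then maximal; Dosing: single-point compound dosing; Measured by: Fluo4 calcium-dye fluorescence, kinetic read; Read-out basis: B score from integrated Fluo4 fluorescence ratio.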
TRPC6 inh: blocks the mouse TRPC6 cation channel. HEK293-TRPC6, membrane potential dye, ACh-evoked depolarization; stronger effect = lower value. B-score at 10 µM. hit rate 1.1% among 310,000. AID 2553;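 active means B-score under library mean minus 3 SD, initial fluorescence not abnormally high, positive integrated signal ratio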;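 further: B-score derived from integrated fluorescence ratio over the kinetic read; more negative B-score means stronger inhibition of depolarization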
Target sequence (Q61143 whole entry, looked up): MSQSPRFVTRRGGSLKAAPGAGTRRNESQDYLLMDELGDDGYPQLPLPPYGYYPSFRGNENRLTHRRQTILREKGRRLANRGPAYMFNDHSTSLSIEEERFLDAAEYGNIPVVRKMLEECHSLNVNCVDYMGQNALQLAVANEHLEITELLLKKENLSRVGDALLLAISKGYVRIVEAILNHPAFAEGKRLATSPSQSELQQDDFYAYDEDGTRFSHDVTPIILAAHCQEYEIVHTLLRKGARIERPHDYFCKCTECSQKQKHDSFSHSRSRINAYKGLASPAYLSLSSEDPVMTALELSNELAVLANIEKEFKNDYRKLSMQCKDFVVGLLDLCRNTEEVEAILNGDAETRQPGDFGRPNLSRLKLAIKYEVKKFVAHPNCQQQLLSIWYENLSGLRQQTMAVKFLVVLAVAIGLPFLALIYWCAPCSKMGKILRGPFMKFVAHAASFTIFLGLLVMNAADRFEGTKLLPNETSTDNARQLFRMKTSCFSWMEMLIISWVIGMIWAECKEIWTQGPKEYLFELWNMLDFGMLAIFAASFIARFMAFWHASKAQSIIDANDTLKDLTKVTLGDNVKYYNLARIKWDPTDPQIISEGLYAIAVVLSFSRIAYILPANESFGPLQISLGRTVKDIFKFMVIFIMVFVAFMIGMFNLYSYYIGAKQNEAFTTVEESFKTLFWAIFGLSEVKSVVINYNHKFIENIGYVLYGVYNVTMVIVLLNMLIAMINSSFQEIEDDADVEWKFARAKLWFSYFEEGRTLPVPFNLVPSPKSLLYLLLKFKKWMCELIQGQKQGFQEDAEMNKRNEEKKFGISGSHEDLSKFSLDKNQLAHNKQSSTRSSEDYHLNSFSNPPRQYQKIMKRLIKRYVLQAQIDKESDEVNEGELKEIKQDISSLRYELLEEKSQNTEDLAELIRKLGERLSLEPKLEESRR
TRPC6 activator: activators of mouse TRPC6 channel. Q61143. B-score at 10 µM. AID 2550. hit rate 0.13% among 310,000. HEK293-TRPC6 membrane potential dye fluorescence; stronger effect = higher value;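 active means B-score of the integrated fluorescence ratio above library mean plus 3 SD, and starting fluorescence ratio within library mean plus 5 SD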;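 further: higher score means more depolarization so channel activation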
TRPC4 potent: TRPC4 (mouse) allosteric potentiation; Q9QUQ5; HEK293 TRPC4beta/mu-opioid, DAMGO EC20, Fluo-4 Ca2+ flux; stronger effect = higher value; B-score at 10 µM; hit rate 0.42% among 310,000; AID 2227;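 active means B-score of calcium response area above 5 SD of library B-scores, with initial fluorescence ratio within 5 SD of library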;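 further: B-score of integrated fluorescence ratio over time as area under calcium response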
* = called active by the depositor; i = inactive; / = no result given. Shown are actives, neighbours in structure and some others; about 2.3% of the full set was active somewhere.

SMILES	TRPC4 act	TRPC4 inh	TRPC6 inh	TRPC6 activator	TRPC4 potent
COc1ccc(CNCC(O)COc2ccc(C(C)(C)c3ccccc3)cc2)cc1 (stereo not given)	i	i	i	i	i
CC1(c2ccc(OC(F)F)cc2)NC(=O)N(CC(=O)Nc2cccnc2Cl)C1=O (stereo not given)	62*	i	i	i	i
CC(=O)Nc1ccc(Nc2ccc3c4c(cc(=O)n3C)-c3ccccc3C(=O)c24)cc1	i	i	i	i	i
CCN(C(=O)CSc1ncnc2sc(C)c(C)c12)C1CCS(=O)(=O)C1 (stereo not given)	i	i	i	i	i
O=S(=O)(c1cccs1)N1CCN(c2ccnc3cc(Cl)ccc23)CC1	i	i	i	i	11*
Cc1ccc(-n2nc(-c3cccs3)cc2C(=O)NCC2CCCO2)c(C)c1 (stereo not given)	55*	-7*	i	i	i
O=C(COC(=O)Cc1ccc(Br)cc1)NC1CCCCCC1	i	i	i	i	i
CCOc1ccc2[nH]c(=O)c(CN(Cc3cccs3)Cc3nnnn3C(C)(C)CC)cc2c1	i	i	i	i	i
COC(=O)c1ccc(OCC(O)CN2CCc3cc(OC)c(OC)cc3C2c2ccccc2)cc1 (stereo not given)	i	i	i	i	11*
COc1ccc(CCNC(=O)c2cc3c(=O)n4ccccc4nc3n(C3CCCCC3)c2=N)cc1	i	i	i	i	i
Cn1c(=O)c2c(nc(CN3CCc4ccccc4C3)n2Cc2ccc(F)cc2)n(C)c1=O	i	i	i	i	23*
Cc1cccc(/C=N/NC(=O)NC2CCCCC2)c1	i	i	i	i	i
COCCn1c(SCc2ccc(OC)c(F)c2)nc2ccccc2c1=O	i	-7*	i	i	i
CC(NS(=O)(=O)c1ccc(OCC(=O)NCc2ccccn2)cc1)c1ccccc1 (stereo not given)	i	i	i	i	i
Cc1c(C(N)=O)sc2ncn(CC(=O)N(C)C3CCCCC3)c(=O)c12	i	i	i	i	i
CCN(CC)C(=O)C1CCN(C(=O)c2oc3ccc(C)cc3c2C)CC1	i	i	i	i	i
c1ccc2c(c1)nnn2-c1ncnc2sc3c(c12)CCCC3	i	-6*	i	i	i
CCn1nc(NS(=O)(=O)c2ccc(NC(C)=O)cc2)c2cc3cc(C)ccc3nc21	i	i	i	i	i
CN(C)C(CNC(=S)Nc1cccc(Cl)c1)c1ccccc1 (stereo not given)	220*	i	i	i	i
CC(=O)NN1C(=O)/C(=C\c2ccccc2)SC1=S	i	i	i	i	i
Cc1nc2cc(CO)ccc2n1C	i	i	i	i	i
COc1cc(/C=C2/C(=O)NN(c3cccc(C)c3)C2=O)ccc1OC(=O)c1ccco1	i	i	i	i	22*
Cc1ccc(NC(=O)CSCC(=O)OCc2cc(=O)oc3cc(O)ccc23)c(C)c1	i	i	i	i	i
COc1ccc(N2CCN(C(CNC(=O)C(=O)NCCCn3ccnc3)c3ccco3)CC2)cc1 (stereo not given)	i	i	i	i	i
O=C1C2CCCN2C(c2cccs2)N1c1ccc(F)cc1 (stereo not given)	i	i	i	i	i
SMILES	TRPC4 act	TRPC4 inh	TRPC6 inh	TRPC6 activator	TRPC4 potent
Cc1nc(-n2nnc3ccccc32)c2c3c(sc2n1)CCCC3	i	i	i	i	i
Cc1ccc(SCCC(=O)NCCSCc2ccco2)cc1	i	i	i	i	i
CCCC1C(=O)Nc2ccccc2N1C(=O)c1ccc(C(C)(C)C)cc1 (stereo not given)	i	i	i	i	16*
O=c1c2cc(Br)ccc2nc(-c2ccc([N+](=O)[O-])cc2)n1O	81*	i	i	i	i
Cc1ccc(S(=O)(=O)Nc2cccc(C(=O)NC3CCN(Cc4ccccc4)CC3)c2)cc1F	i	i	i	i	i
O=C(COc1coc(CN2CCN(c3ccccc3F)CC2)cc1=O)Nc1ccccc1	i	i	i	i	32*
O=C(O)c1cccc(S(=O)(=O)N2CCN(C(c3ccccc3)c3ccccc3)CC2)c1	i	-9*	i	i	i
CCOc1ccc2[nH]c3c(N4CCN(c5ccccn5)CC4)ncnc3c2c1	i	-6*	i	i	i
CC1CCCN(S(=O)(=O)c2ccc(CN3C(=O)c4cccnc4C3=O)cc2)C1 (stereo not given)	i	i	i	i	i
CN1CCC(NC(=S)Nc2cccc([N+](=O)[O-])c2)CC1	i	i	i	i	i
O=C(N/N=C/c1sc2ccccc2c1O)c1ccccc1	i	i	i	i	i
Cc1cc(C)c2c(=O)n(CC(=O)Nc3cccc(Cl)c3C)sc2n1	i	i	i	i	16*
CN(C)C(CNC(=O)c1ccc(S(=O)(=O)N(C)C)cc1)Cc1ccccc1 (stereo not given)	74*	i	i	i	i
CC1CC(C)CN(CCC(=O)Nc2ccc(Br)cc2)C1 (stereo not given)	44*	i	i	i	i
COc1ccc(C(CNC(=O)c2cccc(S(=O)(=O)NCc3ccccc3)c2)N(C)C)cc1 (stereo not given)	159*	i	i	i	i
COc1ccc(C(CNC(=O)c2cccc3cccnc23)N(C)C)cc1 (stereo not given)	108*	-7*	i	i	i
CCN1/C(=C/C=C/c2sc3ccccc3[n+]2CC)Sc2ccccc21	49*	i	i	i	i
CCSc1nnc(NC(=O)CCC2CCCCC2)s1	i	i	i	i	i
COc1cc(-c2n[nH]c(=S)n2/N=C/c2cccn2C)cc(OC)c1OC	52*	i	i	i	i
CCOC(=O)c1c(NC(=O)C(C)Sc2nnc(C)c(=O)[nH]2)sc2c1CCCC2 (stereo not given)	i	-6*	i	i	i
CCc1cc2c(SCC(=O)N(C)C3CCS(=O)(=O)C3)ncnc2s1 (stereo not given)	i	i	i	i	28*
Cc1ccc(C)c(N(CC(=O)NC2CCCC2)C(=O)c2csnn2)c1	70*	-10*	i	i	i
COCCCn1c(N)c(-c2nc3ccccc3n2C)c2nc3ccccc3nc21	74*	i	i	i	i
Cc1ccc(C)c(OCC(O)CN2CCN(CCN3C(=O)c4cccc5cccc(c45)C3=O)CC2)c1 (stereo not given)	i	i	-5.11*	i	i
CCOCCCNC(=O)CN1C(=O)NC(Cc2c[nH]c3ccccc23)C1=O (stereo not given)	i	i	i	i	i
Cc1cccc2sc(N(CCN(C)C)C(=O)c3cc(Cl)sc3Cl)nc12	i	i	i	i	12*
